Measurements reported in ChEMBL document CHEMBL1806480, “New condensed pyrroles of potential biological interest syntheses and structure-activity relationship studies” (2011).
≈ marks a conversion by molar mass, not a printed value. Calls of active or inactive are those of the source. The calls are words filed in the database; no cut-off is given here.

Assays:
Rattus norvegicus [1] = experiment: Antiinflammatory activity in male Sprague-Dawley rats assessed as inhibition of carrageenan-induced rat paw edema dosed subcutaneously equimolar to 70 mg/kg, sc ibuprofen administered 1 hr before carrageenan challenge measured 3 hrs post carrageenan challenge relative to control; format: functional; conditions: route subcutaneous
Method in brief: (§1)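 Male Sprague-Dawley rats, 150–170 g, 5 per group. Compounds were given subcutaneously in DMSO at doses equimolar to the reference. One hour later, 0.1 mL of 1% carrageenan was injected subplantar into the right hind paw. Right-minus-left paw volume was read by water plethysmometer at 1, 2, 3 and 4 h. %inhibition = (1 − swelling treated/swelling control) × 100. Controls received DMSO s.c. Mean ± SE reported.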

Rattus norvegicus [2] = experiment: Antiinflammatory activity in male Sprague-Dawley rats assessed as inhibition of carrageenan-induced rat paw edema dosed subcutaneously equimolar to 70 mg/kg, sc ibuprofen administered 1 hr before carrageenan challenge measured 4 hrs post carrageenan challenge relative to control; format: functional; conditions: route subcutaneous; method in brief: as §1
Rattus norvegicus [3] = experiment: Antiinflammatory activity in male Sprague-Dawley rats assessed as inhibition of carrageenan-induced rat paw edema dosed subcutaneously equimolar to 70 mg/kg, sc ibuprofen administered 1 hr before carrageenan challenge measured 2 hrs post carrageenan challenge relative to control; format: functional; conditions: route subcutaneous; method in brief: as §1
Rattus norvegicus [4] = experiment: Antiinflammatory activity in male Sprague-Dawley rat assessed as inhibition of carrageenan-induced rat paw edema dosed subcutaneously equimolar to 70 mg/kg, sc ibuprofen administered 1 hr before carrageenan challenge measured 1 hr post carrageenan challenge relative to control; format: functional; conditions: route subcutaneous; method in brief: as §1
Staphylococcus aureus [5] = experiment: Antimicrobial activity against Staphylococcus aureus ATCC 29213 after 24 hrs by microdilution technique; format: functional; conditions: ATCC 29213, 24 h
Method in brief: (§2)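 MIC by microdilution per NCCLS 1997 guidelines. Bacteria were subcultured overnight on Mueller-Hinton agar at 37 °C and passaged at least twice. Compounds were serially two-fold diluted in DMSO from 1024 to 16, mixed with nutrient agar, and inoculated. Incubation was 37 °C in a humid chamber for 24 h. MIC = lowest concentration completely inhibiting macroscopic growth. DMSO, organism-only and medium-only wells served as controls.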

Bacillus subtilis [6] = experiment: Antimicrobial activity against Bacillus subtilis ATCC 6633 after 24 hrs by microdilution technique; format: functional; conditions: for MIC: ATCC 6633, 24 h; method in brief: as §2
Pseudomonas aeruginosa [7] = experiment: Antimicrobial activity against Pseudomonas aeruginosa ATCC […] after 24 hrs by microdilution technique; format: functional; method in brief: as §2
Escherichia coli [8] = experiment: Antimicrobial activity against Escherichia coli ATCC 25922 after 24 hrs by microdilution technique; format: functional; conditions: ATCC 25922, 24 h
Method in brief: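 MIC by two-fold serial microdilution on Mueller-Hinton agar per NCCLS 1997. Compounds were dissolved in DMSO at 1024, 512, 256, 128, 64, 32 and 16 […] and mixed with sterile nutrient agar, then inoculated with bacteria subcultured overnight at 37 °C on MHA (passaged at least twice). Incubation was 37 °C in a humid chamber and endpoints were read at 24 h. MIC is the lowest concentration completely inhibiting macroscopic growth. DMSO, organism-only and medium-only wells served as controls.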

Pseudomonas aeruginosa [9] = experiment: Antimicrobial activity against Pseudomonas aeruginosa ATCC […] at 20 to 30 ug/ml after 24 hrs by disk diffusion method; format: functional, organism-based
Method in brief: (§3)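 Disc diffusion per Bauer et al. Inhibition zones were recorded. DMSO served as the solvent control. Amoxicillin and fluconazole served as reference agents.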

Mycolicibacterium phlei = experiment: Antimicrobial activity against Mycobacterium phlei ATCC 10142 at 20 to 30 ug/ml after 24 hrs by disk diffusion method; format: functional, organism-based
Staphylococcus aureus [10] = experiment: Antimicrobial activity against Staphylococcus aureus ATCC 29213 at 20 to 30 ug/ml after 24 hrs by disk diffusion method; format: functional, organism-based; method in brief: as §3
Bacillus subtilis [11] = experiment: Antimicrobial activity against Bacillus subtilis ATCC 6633 at 20 to 30 ug/ml after 24 hrs by disk diffusion method; format: functional, organism-based; method in brief: as §3
Candida albicans = experiment: Antimicrobial activity against Candida albicans ATCC 10231 at 20 to 30 ug/ml after 24 hrs by disk diffusion method; format: functional, organism-based; method in brief: as §3
Escherichia coli [12] = experiment: Antimicrobial activity against Escherichia coli ATCC 25922 at 20 to 30 ug/ml after 24 hrs by disk diffusion method; format: functional, organism-based; method in brief: as §3

SMILES	inhibition in vivo (Rattus norvegicus [1]) [%]	inhibition in vivo (Rattus norvegicus [2]) [%]	inhibition in vivo (Rattus norvegicus [3]) [%]	inhibition in vivo (Rattus norvegicus [4]) [%]	MIC (Staphylococcus aureus [5]) [µg/mL]	MIC (Bacillus subtilis [6]) [µg/mL]	MIC (Pseudomonas aeruginosa [7]) [µg/mL]	MIC (Escherichia coli [8]) [µg/mL]	Activity (Bacillus subtilis [6])	Activity (Pseudomonas aeruginosa [9])	Activity (Mycolicibacterium phlei)	Activity (Staphylococcus aureus [10])	Activity (Bacillus subtilis [11])	Activity (Candida albicans)	Activity (Escherichia coli [12])	inhibition in vivo at 70 mg/kg (Rattus norvegicus [3]; dose equimolar to 70 mg/kg ibuprofen) [%]
Cc1c(-n2c(-c3ccccc3)c(-c3ccccc3)c3c(N/N=C/c4ccccc4)ncnc32)n(C)n(-c2ccccc2)c1=O	90.8	48.4	59.6	47.8												
CC1(C)S[C@@H]2[C@H](NC(=O)[C@H](N)c3ccc(O)cc3)C(=O)N2[C@H]1C(=O)O [AMOXICILLIN]					1 (≈ 2.74 µM)	64 (≈ 175 µM)	64 (≈ 175 µM)	256 (≈ 701 µM)								
Cc1ccccc1Nc1ncnc2c1c(-c1ccccc1)c(-c1ccccc1)n2-c1c(C)c(=O)n(-c2ccccc2)n1C	13.3	28	5.17	1.95												
Cc1nc2c(c(-c3ccccc3)c(-c3ccccc3)n2-c2c(C)c(=O)n(-c3ccccc3)n2C)c(=O)[nH]1	13.2	27.6	5.37	2.16					Active							
Cc1c(-n2c(-c3ccccc3)c(-c3ccccc3)c3c(=N)[nH]cnc32)n(C)n(-c2ccccc2)c1=O	11.4	27.5	2.35	0.89		512 (≈ 1080 µM)										
Cc1c(-n2c(-c3ccccc3)c(-c3ccccc3)c3c(NN)ncnc32)n(C)n(-c2ccccc2)c1=O	65.1	54	46.1	43.7												
CC(=O)Nc1c(C#N)c(-c2ccccc2)c(-c2ccccc2)n1-c1c(C)c(=O)n(-c2ccccc2)n1C	66.5	46.4	3.07	1.73	256 (≈ 525 µM)	256 (≈ 525 µM)										
Cc1c(-n2c(-c3ccccc3)c(-c3ccccc3)c3c(Cl)ncnc32)n(C)n(-c2ccccc2)c1=O										inactive	inactive	inactive	inactive	inactive	inactive	
CCO/C=N/c1c(C#N)c(-c2ccccc2)c(-c2ccccc2)n1-c1c(C)c(=O)n(-c2ccccc2)n1C										inactive	inactive	inactive	inactive	inactive	inactive	
Cc1c(-n2c(-c3ccccc3)c(-c3ccccc3)c3c(=S)[nH]cnc32)n(C)n(-c2ccccc2)c1=O	73.3	64.3	0	0						inactive	inactive	inactive	inactive	inactive	inactive	
Cc1c(-n2c(-c3ccccc3)c(-c3ccccc3)c3c(=O)[nH]cnc32)n(C)n(-c2ccccc2)c1=O	60	27.1	60.6	63		256 (≈ 541 µM)				inactive	inactive	inactive	inactive	inactive	inactive	
Cc1c(-n2c(-c3ccccc3)c(-c3ccccc3)c3c(Nc4ccccc4)ncnc32)n(C)n(-c2ccccc2)c1=O	13	27.9	5.11	1.99												
CC(C)Cc1ccc(C(C)C(=O)O)cc1 (stereo not drawn) [IBUPROFEN]	60.7	69.5		6.08												45
Cc1c(-n2c(-c3ccccc3)c(-c3ccccc3)c3c2ncn2nnnc32)n(C)n(-c2ccccc2)c1=O										inactive	inactive	inactive	inactive	inactive	inactive	
Cc1c(-n2c(N)c(C#N)c(-c3ccccc3)c2-c2ccccc2)n(C)n(-c2ccccc2)c1=O	62.6	64.7	36.5	9.5		512 (≈ 1150 µM)										
Cc1c(-n2c(-c3ccccc3)c(-c3ccccc3)c3c2ncn2ncnc32)n(C)n(-c2ccccc2)c1=O	9.9	28.7	4.92	1.73												
Cc1c(-n2c(N)c(C(N)=O)c(-c3ccccc3)c2-c2ccccc2)n(C)n(-c2ccccc2)c1=O	47.8	62.5	26.1	19.1						inactive	inactive	inactive	inactive	inactive	inactive	
